Experimental data reported in ChEMBL document CHEMBL3813595, “Discovery of novel 5,6,7,8-tetrahydro[1,2,4]triazolo[4,3-a]pyridine derivatives as γ-secretase modulators (Part 2)” (Bioorg Med Chem, 2016).

How the values were obtained:
[1] = Lipophilicity, logD of compound at pH 7.4 by retention time-based reverse phase chromatographic analysis; assay type: physicochemical; settings: buffer
Plasma = assay: Drug uptake in APP-transgenic Tg2576 mouse plasma at 3 to 6 mg/kg, po administered as multiple dose by LC/MS/MS analysis; assay type: ADME, organism-based; settings: in vivo
Cortex [2] = assay: Drug uptake in APP-transgenic Tg2576 mouse cortex at 3 to 6 mg/kg, po administered as multiple dose by LC/MS/MS analysis; assay type: ADME, organism-based; settings: in vivo
Cortex [3] = assay: Drug uptake in APP-transgenic Tg2576 mouse cortex at 3 to 6 mg/kg, po administered as single dose after 18 hrs by LC/MS/MS analysis; assay type: ADME, organism-based; settings: in vivo, BLD = below limit of detection
[4] = Drug uptake in C57BL/6J mouse plasma at 6 mg/kg, po after 3 hrs by LC/MS/MS analysis; assay type: ADME, organism-based
Outline: (§1)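 Male C57BL/6J mice, 9 weeks old, fed, n = 3, given a single oral dose of 6 mg/kg in 0.5% methylcellulose. Plasma and cortex collected at 3 h. Cortex homogenized in saline. Samples deproteinized with MeCN containing an internal standard, then diluted in ammonium formate/acetonitrile with 0.2% formic acid for analysis.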

[5] = Drug uptake in C57BL/6J mouse cortex at 6 mg/kg, po after 3 hrs by LC/MS/MS analysis; assay type: ADME, organism-based; settings: read-out: Drug uptake; outline: as §1

| chromatographic logD [1] | Compound | further results |
| --- | --- | --- |
| 2.3 | COc1cc(-c2nnc3n2CCCC3(Cc2ccc(F)c(F)c2)C(N)=O)ccc1-c1cnc(C)o1 (configuration not stated) | – |
| 2.5 | COc1cc(-c2nnc3n2CCCC3(CO)Cc2ccc(F)c(F)c2)ccc1-c1cnc(C)o1 (configuration not stated) | – |
| 3.7 | COc1cc(-c2nnc3n2CCCC3(c2ccc(Cl)c(Cl)c2)C(C)(C)O)ccc1-c1cnc(C)o1 (configuration not stated) | – |
| 2.9 | COc1cc(-c2nnc3n2CCCC3(O)c2ccc(Cl)c(Cl)c2)ccc1-c1cnc(C)o1 (configuration not stated) | – |
| 2.9 | COc1cc(-c2nnc3n2CCCC3(c2ccc(F)c(F)c2)C(C)(C)O)ccc1-c1cnc(C)o1 (configuration not stated) | – |
| 2.5 | COc1cc(-c2nnc3n2CCCC32COc3ccccc3N(CC(F)(F)F)C2=O)ccc1-c1cnc(C)o1 (configuration not stated) | – |
| 3.2 | COc1cc(-c2nnc3n2CCC[C@@]3(Oc2cc(F)c(F)c(F)c2)C(C)(C)O)ccc1-c1cnc(C)o1 | – |
| 3.2 | COc1cc(-c2nnc3n2CCCC3(Oc2cc(F)c(F)c(F)c2)C(C)(C)O)ccc1-c1cnc(C)o1 (configuration not stated) | – |
| 2.6 | COc1cc(-c2nnc3n2CCCC3(Cc2ccc(F)c(F)c2)C(C)=O)ccc1-c1cnc(C)o1 (configuration not stated) | – |
| 2.9 | COc1cc(-c2nnc3n2CCCC3(Cc2ccc(F)c(F)c2)C(=O)N(C)CC(F)(F)F)ccc1-c1cnc(C)o1 (configuration not stated) | – |
| 2.8 | COc1cc(-c2nnc3n2CCCC32OCc3c(Cl)cccc3N(CC(F)(F)F)C2=O)ccc1-c1cnc(C)o1 (configuration not stated) | – |
| 2.8 | COc1cc(-c2nnc3n2CCCC3(Oc2ccc(F)c(F)c2)C(C)(C)O)ccc1-c1cnc(C)o1 (configuration not stated) | – |
| 2.9 | COc1cc(-c2nnc3n2CCCC32OCc3c(cccc3C(F)(F)F)N(CC(F)(F)F)C2=O)ccc1-c1cnc(C)o1 (configuration not stated) | – |
| 3.2 | COc1cc(-c2nnc3n2CCC[C@]3(Oc2cc(F)c(F)c(F)c2)C(C)(C)O)ccc1-c1cnc(C)o1 | Drug uptake (Plasma): Not Active; Drug uptake (Cortex [2]): Not Active; Drug uptake (Cortex [3]): BLD; concentration at 3 h [4]: 3310 ng/mL; concentration at 3 h [5]: 677 ng/g |
| 3.1 | COc1cc(-c2nnc3n2CCCC3(CN)c2ccc(Cl)c(Cl)c2)ccc1-c1cnc(C)o1 (configuration not stated) | – |
| 2.4 | COc1cc(-c2nnc3n2CCCC32Cc3ccccc3N(CC(F)(F)F)C2=O)ccc1-c1cnc(C)o1 (configuration not stated) | – |
| 3.2 | COc1cc(-c2nnc3n2CCCC3(CNC(C)=O)c2ccc(Cl)c(Cl)c2)ccc1-c1cnc(C)o1 (configuration not stated) | – |
| 3 | COc1cc(-c2nnc3n2CCCC3(Cc2ccc(F)c(F)c2)C(=O)NCC(F)(F)F)ccc1-c1cnc(C)o1 (configuration not stated) | – |
| 2.2 | COc1cc(-c2nnc3n2CCCC32OCc3ccccc3N(CC(F)(F)F)C2=O)ccc1-c1cnc(C)o1 (configuration not stated) | – |
| 2.2 | COc1cc(-c2nnc3n2CCCC32C(=O)N(CC(F)(F)F)c3ccccc32)ccc1-c1cnc(C)o1 (configuration not stated) | – |
| 3.7 | COc1cc(-c2nnc3n2CCCC3(OC)c2ccc(Cl)c(Cl)c2)ccc1-c1cnc(C)o1 (configuration not stated) | – |
| 3 | COc1cc(-c2nnc3n2CCCC3(Cc2ccc(F)c(F)c2)C(C)(C)O)ccc1-c1cnc(C)o1 (configuration not stated) | – |
